In ChEMBL document CHEMBL4052588, “Design of a Biased Potent Small Molecule Inhibitor of the Bromodomain and PHD Finger-Containing (BRPF) Proteins Suitable for Cellular and in Vivo Studies” (J Med Chem, 2017):

Tests used:
[1] = molecular target: E3 ubiquitin-protein ligase TRIM33 (Homo sapiens, UniProt Q9UPN9); test: Inhibition of human TRIM33 expressed in Escherichia coli BL21 after 1 hr by BROMOscan assay
[2] = molecular target: T1, Chromatin remodeling regulator CECR2 (Homo sapiens, UniProt Q9BXF3); test: Inhibition of human CECR2 expressed in Escherichia coli BL21 after 1 hr by BROMOscan assay
T1 sequence (Q9BXF3 whole entry): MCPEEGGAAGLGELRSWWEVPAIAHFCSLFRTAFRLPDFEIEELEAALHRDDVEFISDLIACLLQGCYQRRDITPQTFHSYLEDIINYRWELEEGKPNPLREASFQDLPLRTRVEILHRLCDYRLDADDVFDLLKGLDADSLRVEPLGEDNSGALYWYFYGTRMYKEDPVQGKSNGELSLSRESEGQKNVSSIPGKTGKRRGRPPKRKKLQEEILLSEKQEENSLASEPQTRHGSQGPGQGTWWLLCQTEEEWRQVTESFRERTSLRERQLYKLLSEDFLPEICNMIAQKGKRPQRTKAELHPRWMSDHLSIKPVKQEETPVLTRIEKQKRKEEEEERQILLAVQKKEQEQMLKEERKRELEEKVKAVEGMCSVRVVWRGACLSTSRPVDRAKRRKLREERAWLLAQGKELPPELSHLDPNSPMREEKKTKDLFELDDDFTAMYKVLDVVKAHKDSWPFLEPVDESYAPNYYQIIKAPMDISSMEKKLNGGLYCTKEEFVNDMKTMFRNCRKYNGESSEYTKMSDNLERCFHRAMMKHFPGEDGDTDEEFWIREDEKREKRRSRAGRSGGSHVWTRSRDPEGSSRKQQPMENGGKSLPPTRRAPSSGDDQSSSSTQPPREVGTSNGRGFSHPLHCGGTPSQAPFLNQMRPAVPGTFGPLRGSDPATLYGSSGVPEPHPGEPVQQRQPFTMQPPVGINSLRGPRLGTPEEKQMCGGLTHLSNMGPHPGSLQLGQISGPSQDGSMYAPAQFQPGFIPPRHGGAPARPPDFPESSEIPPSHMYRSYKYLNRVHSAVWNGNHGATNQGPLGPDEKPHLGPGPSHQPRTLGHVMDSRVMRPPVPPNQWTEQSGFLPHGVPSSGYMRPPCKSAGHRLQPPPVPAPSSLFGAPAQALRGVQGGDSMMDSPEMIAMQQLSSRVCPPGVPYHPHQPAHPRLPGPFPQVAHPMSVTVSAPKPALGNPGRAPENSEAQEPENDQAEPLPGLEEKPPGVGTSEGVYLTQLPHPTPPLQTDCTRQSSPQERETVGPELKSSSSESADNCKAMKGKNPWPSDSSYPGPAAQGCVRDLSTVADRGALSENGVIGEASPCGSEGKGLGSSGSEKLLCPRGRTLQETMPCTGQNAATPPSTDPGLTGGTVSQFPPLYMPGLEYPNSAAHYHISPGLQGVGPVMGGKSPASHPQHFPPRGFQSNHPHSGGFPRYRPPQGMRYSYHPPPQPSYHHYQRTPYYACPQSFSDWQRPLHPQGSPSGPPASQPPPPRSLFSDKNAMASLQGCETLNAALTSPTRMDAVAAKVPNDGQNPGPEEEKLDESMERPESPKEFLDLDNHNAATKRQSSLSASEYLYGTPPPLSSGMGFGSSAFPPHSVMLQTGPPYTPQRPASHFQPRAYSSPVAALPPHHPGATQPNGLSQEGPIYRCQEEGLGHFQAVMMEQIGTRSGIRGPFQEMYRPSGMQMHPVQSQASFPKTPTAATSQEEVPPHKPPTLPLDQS

[3] = molecular target: T1, Chromatin remodeling regulator CECR2; test: Inhibition of human His tagged CECR2 incubated for 30 mins followed by addition of biotinylated peptide and further incubation for 30 mins measured by AlphaScreen assay
SK-CO-1 = test: Growth inhibition of human SKCO1 cells after 72 hrs; type: functional; conditions: SK-CO-1, 72 h
IM-9 = test: Growth inhibition of human IM9 cells after 72 hrs; type: functional; conditions: IM-9, 72 h
KG-1 = test: Growth inhibition of human KG1 cells after 72 hrs; type: functional; conditions: KG-1, 72 h
[4] = Oral bioavailability in CD-1 mouse at 3 mg/kg; type: ADME, organism-based; conditions: in vivo
Summary of the method: (§1)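 Female CD-1 mice (n = 3), single dosing: intravenous 1.0 mg/kg, or oral 3.0 mg/kg given as a suspension. Blood levels were followed over time to derive clearance, volume of distribution, elimination half-life, Cmax, Tmax, AUC0−∞, oral bioavailability and fraction absorbed.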

[5] = molecular target: T2, Bromodomain and PHD finger-containing protein 3 (Homo sapiens, UniProt Q9ULD4); test: Inhibition of human His tagged BRPF3 incubated for 30 mins followed by addition of biotinylated peptide and further incubation for 30 mins measured by AlphaScreen assay
T2 sequence (Q9ULD4 whole entry): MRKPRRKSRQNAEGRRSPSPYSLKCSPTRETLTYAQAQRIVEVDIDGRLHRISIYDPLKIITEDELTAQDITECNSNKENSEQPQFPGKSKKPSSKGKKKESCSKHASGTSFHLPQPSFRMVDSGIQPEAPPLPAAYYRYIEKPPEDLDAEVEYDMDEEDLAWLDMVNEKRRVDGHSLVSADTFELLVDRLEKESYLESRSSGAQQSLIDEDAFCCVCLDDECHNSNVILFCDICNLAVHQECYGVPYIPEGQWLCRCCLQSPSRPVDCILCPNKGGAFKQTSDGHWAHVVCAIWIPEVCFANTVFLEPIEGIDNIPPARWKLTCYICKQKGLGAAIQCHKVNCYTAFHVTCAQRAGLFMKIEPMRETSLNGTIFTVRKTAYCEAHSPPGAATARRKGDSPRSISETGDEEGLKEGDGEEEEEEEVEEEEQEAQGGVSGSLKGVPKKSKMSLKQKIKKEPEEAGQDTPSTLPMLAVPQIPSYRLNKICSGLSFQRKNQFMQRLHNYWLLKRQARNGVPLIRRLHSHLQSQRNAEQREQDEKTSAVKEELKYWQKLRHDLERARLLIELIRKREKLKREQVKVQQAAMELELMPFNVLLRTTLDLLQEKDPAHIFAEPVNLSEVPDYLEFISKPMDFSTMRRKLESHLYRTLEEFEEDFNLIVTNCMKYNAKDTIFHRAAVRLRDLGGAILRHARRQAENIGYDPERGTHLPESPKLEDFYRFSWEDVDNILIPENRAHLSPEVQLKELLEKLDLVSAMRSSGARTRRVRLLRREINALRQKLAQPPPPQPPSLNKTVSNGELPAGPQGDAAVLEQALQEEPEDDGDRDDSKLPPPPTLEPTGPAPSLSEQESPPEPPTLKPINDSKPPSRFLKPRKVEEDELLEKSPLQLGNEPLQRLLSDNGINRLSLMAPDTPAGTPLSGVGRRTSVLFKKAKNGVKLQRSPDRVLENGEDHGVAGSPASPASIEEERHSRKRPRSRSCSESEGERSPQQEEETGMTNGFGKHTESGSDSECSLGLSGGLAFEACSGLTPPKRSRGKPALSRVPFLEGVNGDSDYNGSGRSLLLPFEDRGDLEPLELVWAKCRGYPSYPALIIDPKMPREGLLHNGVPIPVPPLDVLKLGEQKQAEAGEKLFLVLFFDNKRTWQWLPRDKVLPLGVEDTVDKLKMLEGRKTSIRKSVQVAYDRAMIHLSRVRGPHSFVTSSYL
Summary of the method: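 AlphaScreen biochemical readout of bromodomain inhibition, giving an IC50. Compound series were made by serial dilution of a 100 mM DMSO stock. […] Differences under 2-fold are treated as not significant.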

[6] = Growth inhibition of human QGP1 cells after 72 hrs; type: functional; conditions: QGP-1, 72 h
RKO = test: Growth inhibition of human RKO cells after 72 hrs; type: functional
[7] = Elimination half life in CD-1 mouse plasma at 1 mg/kg, iv administered as bolus; type: ADME, organism-based; conditions: read-out: beta t1/2 (converted); summary of the method: as §1
NOMO-1 = test: Growth inhibition of human NOMO1 cells after 72 hrs; type: functional; conditions: NOMO-1, 72 h
[8] = Cmax in CD-1 mouse blood at 3 mg/kg, po; type: ADME, organism-based; parameters: dose 3 mg/kg, route oral; conditions: whole blood; summary of the method: as §1
[9] = molecular target: T3, Bromodomain-containing protein 9 (Homo sapiens, UniProt Q9H8M2); test: Binding affinity to human BRD9 by isothermal titration calorimetry
T3 sequence (Q9H8M2 whole entry): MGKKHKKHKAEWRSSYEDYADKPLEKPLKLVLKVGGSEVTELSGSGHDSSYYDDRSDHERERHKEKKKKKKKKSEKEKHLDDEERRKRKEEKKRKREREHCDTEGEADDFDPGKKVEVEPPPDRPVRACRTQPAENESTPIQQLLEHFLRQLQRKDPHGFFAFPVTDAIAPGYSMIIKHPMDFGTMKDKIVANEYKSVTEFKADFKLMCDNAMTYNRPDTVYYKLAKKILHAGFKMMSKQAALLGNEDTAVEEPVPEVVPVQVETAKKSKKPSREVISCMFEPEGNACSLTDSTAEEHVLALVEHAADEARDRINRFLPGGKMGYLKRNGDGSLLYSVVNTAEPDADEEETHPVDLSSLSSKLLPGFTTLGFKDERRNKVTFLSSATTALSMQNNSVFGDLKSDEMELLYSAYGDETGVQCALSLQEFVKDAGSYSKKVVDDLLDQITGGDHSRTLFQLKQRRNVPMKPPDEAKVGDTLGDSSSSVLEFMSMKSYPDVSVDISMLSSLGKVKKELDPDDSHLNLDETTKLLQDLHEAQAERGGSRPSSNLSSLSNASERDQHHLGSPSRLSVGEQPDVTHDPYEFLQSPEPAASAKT

THP-1 = test: Growth inhibition of human THP1 cells after 72 hrs; type: functional; conditions: THP-1, 72 h
[10] = Fraction unbound in mouse plasma; type: ADME, cell-free

Sequence of E3 ubiquitin-protein ligase TRIM33 (Q9UPN9 whole entry): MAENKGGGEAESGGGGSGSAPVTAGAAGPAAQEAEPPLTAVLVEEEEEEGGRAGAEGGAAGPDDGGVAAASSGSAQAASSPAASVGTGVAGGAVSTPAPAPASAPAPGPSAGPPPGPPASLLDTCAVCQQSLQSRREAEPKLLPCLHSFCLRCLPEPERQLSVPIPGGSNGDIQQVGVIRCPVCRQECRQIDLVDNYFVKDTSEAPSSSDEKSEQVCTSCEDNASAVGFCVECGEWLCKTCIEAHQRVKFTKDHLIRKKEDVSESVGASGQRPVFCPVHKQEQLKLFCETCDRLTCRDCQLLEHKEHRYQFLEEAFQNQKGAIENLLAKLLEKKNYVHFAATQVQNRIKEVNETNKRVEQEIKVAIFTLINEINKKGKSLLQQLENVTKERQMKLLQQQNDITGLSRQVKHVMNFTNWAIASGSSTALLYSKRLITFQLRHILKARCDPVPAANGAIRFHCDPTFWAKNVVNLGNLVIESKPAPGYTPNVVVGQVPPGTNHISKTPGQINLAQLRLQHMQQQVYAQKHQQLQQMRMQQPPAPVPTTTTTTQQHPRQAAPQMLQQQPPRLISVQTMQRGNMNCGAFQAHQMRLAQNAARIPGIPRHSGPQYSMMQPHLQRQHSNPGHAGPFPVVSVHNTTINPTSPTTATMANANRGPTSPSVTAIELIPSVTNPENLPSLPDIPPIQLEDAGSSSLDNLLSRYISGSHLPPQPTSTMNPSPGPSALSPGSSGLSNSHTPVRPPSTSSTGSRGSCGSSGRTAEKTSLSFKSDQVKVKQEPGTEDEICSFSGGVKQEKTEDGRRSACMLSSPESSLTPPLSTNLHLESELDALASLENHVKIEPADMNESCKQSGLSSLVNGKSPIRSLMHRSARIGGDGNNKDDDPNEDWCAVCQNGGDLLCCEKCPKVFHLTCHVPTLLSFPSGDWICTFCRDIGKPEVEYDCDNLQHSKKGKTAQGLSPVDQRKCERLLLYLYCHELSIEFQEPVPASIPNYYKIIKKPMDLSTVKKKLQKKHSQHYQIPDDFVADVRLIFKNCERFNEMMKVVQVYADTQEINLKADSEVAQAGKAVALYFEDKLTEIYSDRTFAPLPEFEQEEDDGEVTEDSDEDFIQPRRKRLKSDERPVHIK

SMILES	IC50 [1]	IC50 [2]	IC50 [3]	GI50 (SK-CO-1)	GI50 (IM-9)	GI50 (KG-1)	bioavailability [4]	IC50 [5]	GI50 [6]	GI50 (RKO)	half-life [7]	GI50 (NOMO-1)	Cmax [8]	Kd [9]	GI50 (THP-1)	fraction unbound [10]
CCc1cc2cc(NS(=O)(=O)c3ccc(C#N)cc3)ccc2n(CC)c1=O	> 100 µM	> 100 µM	> 20 µM													
Cc1cc2cc(NS(=O)(=O)c3ccc(C#N)cc3)ccc2n(C)c1=O				1 to 10 µM	1 to 10 µM	7 µM	49%	2 µM	1 to 10 µM	1 to 10 µM	2 h	4.6 µM	4 µM	1.13 µM	5.7 µM	0.03
